Assay [1] relates to Mus musculus. The assay can be described thus: Protection against electroshock-induced convulsions in mouse up to 300 mg/kg, ip after 0.5 hrs by MES assay. In kind it is functional, organism-based. Details: dose 300 mg/kg. An outline of the steps:
(§1)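 Mice were dosed intraperitoneally with test drug, positive control or vehicle (DMSO) 30 min before electroshock at 50 mA for 0.2 s. The end-point was the hind limb tonic extensor component. Doses up to 300 mg/kg. Done in triplicate (n = 3). ED50 in mg/kg was derived by non-linear regression and given as mean with 95% confidence intervals.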

In assay [2] the test system is Mus musculus. The assay can be described thus: Protection against PTZ-induced convulsions in mouse up to 300 mg/kg, ip after 0.5 hrs by scPTZ assay. Details: dose 300 mg/kg. It is filed as functional, organism-based. The essentials:
(§2)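 Mice received test drug, positive control or vehicle (DMSO) intraperitoneally 30 min before a subcutaneous PTZ injection at 80 mg/kg. The end-point was clonic seizure lasting more than 5 s. Tested up to 300 mg/kg. Run in triplicate (n = 3). ED50 in mg/kg was found by non-linear regression, as mean with 95% confidence intervals.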

In assay [3] the test system is Mus musculus. The assay can be described thus: Protection against PTZ-induced convulsions in ip dosed mouse after 0.5 hrs by scPTZ assay. In kind it is functional. An outline of the steps:
as §2

Assay [4] deals with Mus musculus. The experiment in a line: Protection against electroshock-induced convulsions in ip dosed mouse after 0.5 hrs by MES assay. In kind it is functional. The essentials: as §1
In assay [5] the test system is Mus musculus. The experiment in a line: Protection against electroshock-induced convulsions in mouse at 300 mg/kg, ip after 0.5 hrs by MES assay. It is filed as functional, organism-based. Also noted: dose 300 mg/kg. An outline of the steps:
as §1

Assay [6] has as its system Mus musculus. The experiment in a line: Protection against PTZ-induced convulsions in mouse at 300 mg/kg, ip after 0.5 hrs by scPTZ assay. It is filed as functional, organism-based. Also noted: dose 300 mg/kg. The essentials: as §2

A word on the ED50: it is the dose at which the effect has come halfway, by size or by number of responders. High values mean a need for a large dose, low ones an effect at a small dose.

Calls of active or inactive are those of the source. The calls are words filed in the database; no cut-off is given here.

`O=C1OC2(C(=O)N(C3CCCCC3)C(=O)N2C2CCCCC2)c2ccccc21` (stereo not given): the result in assay [1] and in assay [2] was inactive.
With `CCN1C(=O)N(c2ccc(F)cc2)C(=O)C12OC(=O)c1ccccc12` (stereo not given), the ED50 in assay [3] is 85.8 mg/kg; in assay [4], over 100 mg/kg.
In the case of `CCC1(c2ccccc2)C(=O)NC(=O)NC1=O` [PHENOBARBITAL], the outcome in assay [1] was inactive. The compound further had an ED50 in assay [3] of 20 mg/kg.
`CCCCN1C(=O)N(CCCC)C2(OC(=O)c3ccccc32)C1=O` (stereo not given) gave an ED50 in assay [3] of over 100 mg/kg. Moreover, the outcome in assay [5] was Active.
Consider `CN1C(=O)N(c2ccc(F)cc2)C(=O)C12OC(=O)c1ccccc12` (stereo not given), for which the results for the ED50 in assay [3] and in assay [4] were 87.1 mg/kg and over 100 mg/kg, respectively.
Taken in the same sequence, the figures for `CN1C(=O)N(c2ccc(C(F)(F)F)cc2)C(=O)C12OC(=O)c1ccccc12` (stereo not given) were over 100 mg/kg and over 100 mg/kg.
For the compound `CCN1C(=O)N(c2ccccc2)C(=O)C12OC(=O)c1ccccc12` (stereo not given), the ED50 turned out to be 54.8 mg/kg in assay [3] and 81 mg/kg in assay [4].
`CN1C(=O)N(c2ccccc2)C(=O)C12OC(=O)c1ccccc12` (stereo not given): the 50% effect level in assay [3] (ED50) was put at a dose of 96.8 mg/kg. Also, the result in assay [5] was Active.
Consider `O=C1NC(=O)C(c2ccccc2)(c2ccccc2)N1` [PHENYTOIN], for which the outcome in assay [2] was inactive. In addition, the 50% effect level in assay [4] (ED50) was put at a dose of 8.1 mg/kg.
On to `CCN1C(=O)N(c2ccc(OC)cc2)C(=O)C12OC(=O)c1ccccc12` (stereo not given), for which, in assay [3], the ED50 was 82.5 mg/kg. Besides, in assay [5], the result was Active.
As to `CCN1C(=O)N(C)C(=O)C12OC(=O)c1ccccc12` (stereo not given), in assay [1], the outcome was inactive. For the same compound, the outcome in assay [6] was Active.
The like results for `CN1C(=S)N(c2ccccc2)C(=O)C12OC(=O)c1ccccc12` (stereo not given) were, in that order, “inactive” and “Active”.
For `CCN1C(=O)N(c2ccc([N+](=O)[O-])cc2)C(=O)C12OC(=O)c1ccccc12` (stereo not given), the result in assay [1] was inactive. This compound also registered an ED50 in assay [3] of 41.8 mg/kg.
With `CCCN1C(=O)N(CCC)C2(OC(=O)c3ccccc32)C1=O` (stereo not given), the ED50 was 78.5 mg/kg in assay [3] and over 100 mg/kg in assay [4].
Consider `CC(C)N1C(=O)N(C(C)C)C2(OC(=O)c3ccccc32)C1=O` (stereo not given), for which the outcome in assay [1] was inactive. Moreover, in assay [6], the outcome was Active.

(Values after ChEMBL document CHEMBL1148686, “Synthesis and anticonvulsant activity of new N-1',N-3'-disubstituted-2'H,3H,5'H-spiro-(2-benzofuran-1,4'-imidazolidine)-2',3,5'-triones” (2006).)
